Reference: ChEMBL document CHEMBL4043097, “Synthesis and evaluation of hydroxychalcones as multifunctional non-purine xanthine oxidase inhibitors for the treatment of hyperuricemia” (Bioorg Med Chem Lett, 2017)

Legend:
[1] = target: T1, Xanthine dehydrogenase/oxidase (Bos taurus, UniProt P80457); assay: Inhibition of bovine milk xanthine oxidase pre-incubated for 30 mins followed by xanthine addition and measured every 30 secs for 5 mins by spectrophotometry
[2] = Antioxidant activity assessed as ABTS free radical scavenging activity by measuring trolox equivalents after 6 mins; format: functional
In short: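 ABTS radical scavenging, expressed as trolox equivalent: (mmol trolox)/(mmol tested compound).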

[3] = Antioxidant activity assessed as DPPH free radical scavenging activity incubated for 30 mins; format: functional
[4] = target: T1, Xanthine dehydrogenase/oxidase; assay: Mixed type inhibition of bovine milk xanthine oxidase pre-incubated for 30 mins followed by xanthine addition and measured every 30 secs for 5 mins by spectrophotometry based L-B plot analysis; conditions: cattle
In short: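 Inhibition type from Michaelis–Menten kinetics. Initial XO velocity measured at increasing xanthine concentrations with inhibitor at 0, 25, 50 and 100 µM. Activity read as change in absorbance at 295 nm per unit time; mode assigned from overlaid Lineweaver–Burk reciprocal plots.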

Mus musculus [5] = assay: Anti-hyperuricemic activity in potassium oxonate-induced hyperuricemic Kun-Ming mouse assessed as serum uric acid level at 10 mg/kg/day, ig for 7 days and measured 1 hr post last dose (reference value: 5.89 +/- 0.36 mg/dl); format: functional
Mus musculus [6] = assay: Anti-hyperuricemic activity in potassium oxonate-induced hyperuricemic Kun-Ming mouse assessed as serum uric acid level at 50 mg/kg/day, ig for 7 days and measured 1 hr post last dose (reference value: 5.89 +/- 0.36 mg/dl); format: functional
Mus musculus [7] = assay: Anti-hyperuricemic activity in potassium oxonate-induced hyperuricemic Kun-Ming mouse assessed as xanthine oxidase activity per gram of protein at 10 mg/kg/day, ig for 7 days and measured 1 hr post last dose (reference value: 81.5 +/- 1.4 U/g protein); format: functional
Mus musculus [8] = assay: Anti-hyperuricemic activity in potassium oxonate-induced hyperuricemic Kun-Ming mouse assessed as xanthine oxidase activity per gram of protein at 50 mg/kg/day, ig for 7 days and measured 1 hr post last dose (reference value: 81.5 +/- 1.4 U/g protein); format: functional
Mus musculus [9] = assay: Anti-hyperuricemic activity in potassium oxonate-induced hyperuricemic Kun-Ming mouse assessed as reduction in serum uric acid level at 10 and 50 mg/kg/day, ig for 7 days and measured 1 hr post last dose; format: functional, organism-based
Mus musculus [10] = assay: Toxicity in Kun-Ming mouse assessed as induction of mortality at 5000 mg/kg, ig measured continuously for first 4 hrs and intermittently for next 24 hrs; format: organism-based; conditions: in vivo, po
In short: (§1)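 Mice received a single 5,000 mg/kg dose. They were watched continuously for the first 4 h and intermittently over the next 24 h for abnormal behaviour and mortality. Water intake, food intake and body weight were tracked over the experimental period. The protocol was adapted from an earlier reported acute toxicity study.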

Mus musculus [11] = assay: Toxicity in Kun-Ming mouse assessed as effect on water consumption at 5000 mg/kg, ig measured continuously for first 4 hrs and intermittently for next 24 hrs; format: organism-based; conditions: in vivo, po; in short: as §1
Mus musculus [12] = assay: Toxicity in Kun-Ming mouse assessed as effect on food consumption at 5000 mg/kg, ig measured continuously for first 4 hrs and intermittently for next 24 hrs; format: organism-based; conditions: in vivo, po; in short: as §1
Mus musculus [13] = assay: Toxicity in Kun-Ming mouse assessed as induction of body weight reduction at 5000 mg/kg, ig measured continuously for first 4 hrs and intermittently for next 24 hrs; format: organism-based; conditions: in vivo, po; in short: as §1
[14] = Antioxidant activity assessed as DPPH free radical scavenging activity incubated for 30 mins at 2000 uM; format: functional
In short: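 DPPH radical scavenging, given as percent inhibitory rate with test compound at 2000 µM.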

[15] = target: T1, Xanthine dehydrogenase/oxidase; assay: Inhibition of bovine milk xanthine oxidase at 1000 uM pre-incubated for 30 mins followed by xanthine addition and measured every 30 secs for 5 mins by spectrophotometry; conditions: cattle
In short: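 XO inhibition tested up to 1000 µM, the highest concentration tested; compounds precipitate above this. IC50 values from three experiments, reported as mean ± SEM.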

T1 sequence (P80457 whole entry): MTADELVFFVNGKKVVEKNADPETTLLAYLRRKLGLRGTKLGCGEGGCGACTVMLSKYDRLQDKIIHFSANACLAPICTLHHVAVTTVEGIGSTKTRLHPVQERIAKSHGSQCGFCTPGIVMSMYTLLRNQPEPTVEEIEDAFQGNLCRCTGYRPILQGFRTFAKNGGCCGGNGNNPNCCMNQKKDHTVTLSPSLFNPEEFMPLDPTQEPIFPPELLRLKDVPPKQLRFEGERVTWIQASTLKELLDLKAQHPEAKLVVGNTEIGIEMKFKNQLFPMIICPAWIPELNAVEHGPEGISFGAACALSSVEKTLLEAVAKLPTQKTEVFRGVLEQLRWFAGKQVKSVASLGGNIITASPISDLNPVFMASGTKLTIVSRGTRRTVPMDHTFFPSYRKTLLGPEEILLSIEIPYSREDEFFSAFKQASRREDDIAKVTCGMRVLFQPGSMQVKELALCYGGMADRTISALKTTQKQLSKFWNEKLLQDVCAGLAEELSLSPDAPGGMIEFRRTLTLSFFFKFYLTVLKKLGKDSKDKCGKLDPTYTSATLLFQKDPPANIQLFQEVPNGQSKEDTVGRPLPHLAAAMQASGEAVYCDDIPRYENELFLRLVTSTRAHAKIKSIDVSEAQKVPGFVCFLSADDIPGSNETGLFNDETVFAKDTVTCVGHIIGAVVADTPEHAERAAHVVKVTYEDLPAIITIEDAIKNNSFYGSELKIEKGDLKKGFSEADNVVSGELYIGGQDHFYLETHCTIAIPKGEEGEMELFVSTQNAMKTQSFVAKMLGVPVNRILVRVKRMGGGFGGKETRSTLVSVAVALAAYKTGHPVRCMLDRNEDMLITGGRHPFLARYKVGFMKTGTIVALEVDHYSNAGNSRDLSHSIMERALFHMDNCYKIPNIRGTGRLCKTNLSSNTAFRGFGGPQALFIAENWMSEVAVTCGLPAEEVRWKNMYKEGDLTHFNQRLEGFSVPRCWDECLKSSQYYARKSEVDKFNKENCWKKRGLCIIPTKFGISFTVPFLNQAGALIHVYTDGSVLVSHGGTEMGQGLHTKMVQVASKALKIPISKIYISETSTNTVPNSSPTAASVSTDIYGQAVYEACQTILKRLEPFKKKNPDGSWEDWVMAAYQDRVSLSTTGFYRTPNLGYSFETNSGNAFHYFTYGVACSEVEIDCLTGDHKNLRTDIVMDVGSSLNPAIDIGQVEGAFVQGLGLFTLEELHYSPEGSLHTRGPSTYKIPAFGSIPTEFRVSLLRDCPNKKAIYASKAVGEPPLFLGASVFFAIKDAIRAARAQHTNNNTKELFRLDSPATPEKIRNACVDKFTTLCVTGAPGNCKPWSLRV

SMILES | IC50 [1] [µM] | Activity (mmolequiv/mmol) [2] | inhibition [14] [%] | further results
O=C(/C=C/c1cccc(O)c1)c1ccccc1O | 91.8 | 0.93 | – | IC50 [3]: 108 µM
O=C(/C=C/c1ccccc1O)c1ccc(O)cc1O | 56.8 | 0.87 | – | inhibition (INH) [4]: Active; IC50 [3]: 128 µM; Activity (Mus musculus [5]): 5.21 mg/dL; Activity (Mus musculus [6]): 4.5 mg/dL; Activity (Mus musculus [7]): 73.2 U/g protein; Activity (Mus musculus [8]): 64.1 U/g protein; Activity (Mus musculus [9]): Dose-dependent effect; Activity (Mus musculus [10]): Non-Toxic; Activity (Mus musculus [11]): Non-Toxic; Activity (Mus musculus [12]): Non-Toxic; Activity (Mus musculus [13]): Non-Toxic
O=C(/C=C/c1ccc(O)cc1)c1ccccc1O | 79.4 | 0.24 | 23.1 | –
O=C(/C=C/c1ccccc1)c1ccc(O)cc1O [2',4'-DIHYDROXYCHALCONE] | 107 | 0.38 | – | IC50 [3]: 197 µM
O=C(/C=C/c1ccccc1)c1cccc(O)c1 | 165 | < 0.1 | 11.7 | –
O=C(/C=C/c1ccc(O)cc1)c1cccc(O)c1 | 133 | 0.16 | 19.7 | –
O=C(/C=C/c1ccccc1)c1ccccc1O [2'-HYDROXYCHALCONE] | 71.3 | < 0.1 | 13.5 | –
Oc1ccc(/C=C/c2cc(O)cc(O)c2)cc1 [RESVERATROL] | – | 0.65 | – | IC50 [3]: 95.1 µM
O=C(/C=C/c1ccccc1O)c1ccccc1O | 87.4 | 0.17 | 28 | –
O=C(/C=C/c1cccc(O)c1)c1ccc(O)cc1O | 108 | 0.45 | 38.6 | –
O=C(/C=C/c1ccc(O)cc1)c1ccc(O)cc1 [4,4'-DIHYDROXYCHALCONE] | 117 | 0.43 | 35.9 | –
O=C(/C=C/c1cccc(O)c1)c1cccc(O)c1 | 88.3 | 0.18 | 24.3 | –
O=C(/C=C/c1cccc(O)c1)c1ccccc1 [3-HYDROXY CHALCONE] | 228 | < 0.1 | 11.3 | –
O=C(/C=C/c1ccccc1O)c1ccccc1 | 145 | < 0.1 | 10.8 | –
O=C(/C=C/c1ccccc1)c1ccccc1 [CHALCONE] | – | < 0.1 | 18.4 | inhibition (INH) [15]: Not Active
Oc1ncnc2[nH]ncc12 [ALLOPURINOL] | – | < 0.1 | 20.5 | Activity (Mus musculus [5]): 4.14 mg/dL; Activity (Mus musculus [7]): 50.9 U/g protein
O=C(/C=C/c1ccc(O)cc1)c1ccccc1 [4-HYDROXYCHALCONE] | 159 | < 0.1 | 25.7 | –
O=C(/C=C/c1ccc(O)cc1O)c1ccccc1 | – | < 0.1 | 10.8 | inhibition (INH) [15]: Not Active
O=C(/C=C/c1ccc(O)cc1)c1ccc(O)cc1O [ISOLIQUIRITIGENIN] | 47.3 | 0.51 | – | IC50 [3]: 287 µM; Activity (Mus musculus [5]): 5.14 mg/dL; Activity (Mus musculus [6]): 4.45 mg/dL; Activity (Mus musculus [7]): 70.5 U/g protein; Activity (Mus musculus [8]): 62 U/g protein; Activity (Mus musculus [10]): Non-Toxic; Activity (Mus musculus [11]): Non-Toxic; Activity (Mus musculus [12]): Non-Toxic; Activity (Mus musculus [13]): Non-Toxic
O=C(/C=C/c1ccccc1)c1ccc(O)cc1 [4'-HYDROXYCHALCONE] | – | < 0.1 | 12.5 | inhibition (INH) [15]: Not Active
